Source: ChEMBL document CHEMBL2380237, “Substituted imidazopyridazines are potent and selective inhibitors of Plasmodium falciparum calcium-dependent protein kinase 1 (PfCDPK1)” (Bioorg Med Chem Lett, 2013)
Blank lines part the entries; values can stand above or below the molecule they belong to. The source made the active and inactive calls. The rule behind the calls is not given here.

Experiments:
Plasmodium berghei = experiment: Inhibition of Plasmodium berghei recombinant CDPK1 by fluorescence assay in presence of rhodamine-labeled ParM
How it was run: (§1)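 Recombinant CDPK1 (P. berghei or P. vivax) ATPase activity followed with an ADP-sensitive biosensor, rhodamine-labeled ParM; reaction progress tracked as rising fluorescence from ADP accumulation on a plate reader.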

[1] = Metabolic stability in mouse liver microsomes after 30 mins; assay type: ADME, Microsome; conditions: read-out: Stability
[2] = Metabolic stability in human liver microsomes after 30 mins; assay type: ADME, Microsome; conditions: read-out: Stability
[3] = target: Receptor tyrosine-protein kinase erbB-4 (Homo sapiens) (UniProt Q15303); experiment: Inhibition of human HER4 at 1 uM
[4] = target: Phosphorylase kinase (Homo sapiens) (UniProt P15735+P46020+P46019+Q93100+Q16816); experiment: Inhibition of human PHK at 1 uM; assay type: protein-complex assay
[5] = target: T1, NUAK family SNF1-like kinase 1 (Homo sapiens) (UniProt O60285); experiment: Inhibition of human NUAK1 at 1 uM
T1 sequence (whole entry): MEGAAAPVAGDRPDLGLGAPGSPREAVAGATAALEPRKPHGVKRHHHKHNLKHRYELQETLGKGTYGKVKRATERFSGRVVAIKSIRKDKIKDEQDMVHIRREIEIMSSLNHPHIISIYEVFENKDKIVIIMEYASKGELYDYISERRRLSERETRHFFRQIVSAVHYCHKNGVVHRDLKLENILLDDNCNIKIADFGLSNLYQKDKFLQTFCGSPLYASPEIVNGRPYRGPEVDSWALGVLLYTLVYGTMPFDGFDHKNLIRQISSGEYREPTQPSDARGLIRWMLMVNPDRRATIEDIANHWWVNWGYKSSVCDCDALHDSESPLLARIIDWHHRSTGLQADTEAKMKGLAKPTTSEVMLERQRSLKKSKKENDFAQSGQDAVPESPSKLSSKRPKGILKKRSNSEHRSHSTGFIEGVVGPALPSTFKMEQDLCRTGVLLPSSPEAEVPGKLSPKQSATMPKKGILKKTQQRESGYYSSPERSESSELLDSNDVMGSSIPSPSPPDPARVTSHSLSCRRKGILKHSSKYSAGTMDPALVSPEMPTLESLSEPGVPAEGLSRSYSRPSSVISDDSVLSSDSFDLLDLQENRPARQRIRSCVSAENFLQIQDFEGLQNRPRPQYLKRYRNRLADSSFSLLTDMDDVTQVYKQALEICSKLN

[6] = target: Calcium/calmodulin-dependent protein kinase type 1 (Homo sapiens) (UniProt Q14012); experiment: Inhibition of human CAMK1 at 1 uM
[7] = target: Ribosomal protein S6 kinase alpha-1 (Homo sapiens) (UniProt Q15418); experiment: Inhibition of human RSK1 at 1 uM
Plasmodium vivax = experiment: Inhibition of Plasmodium vivax recombinant CDPK1 by fluorescence assay in presence of rhodamine-labeled ParM; how it was run: as §1
[8] = target: Mitogen-activated protein kinase kinase kinase 9 (Homo sapiens) (UniProt P80192); experiment: Inhibition of human MLK1 at 1 uM
[9] = Intrinsic clearance in mouse; assay type: ADME, organism-based; conditions: in vivo
[10] = target: Tyrosine-protein kinase Lck (Homo sapiens) (UniProt P06239); experiment: Inhibition of human LCK at 1 uM
[11] = target: Tyrosine-protein kinase Yes (Homo sapiens) (UniProt P07947); experiment: Inhibition of human YES1 at 1 uM
[12] = target: Serine/threonine-protein kinase Chk2 (Homo sapiens) (UniProt O96017); experiment: Inhibition of human CHK2 at 1 uM
[13] = target: Proto-oncogene tyrosine-protein kinase Src (Homo sapiens) (UniProt P12931); experiment: Inhibition of human SRC at 1 uM
[14] = target: Aurora kinase B (Homo sapiens) (UniProt Q96GD4); experiment: Inhibition of human Aurora B at 1 uM
[15] = target: T2, Mitogen-activated protein kinase kinase kinase kinase 2 (Homo sapiens) (UniProt Q12851); experiment: Inhibition of human GCK at 1 uM
T2 sequence (whole entry): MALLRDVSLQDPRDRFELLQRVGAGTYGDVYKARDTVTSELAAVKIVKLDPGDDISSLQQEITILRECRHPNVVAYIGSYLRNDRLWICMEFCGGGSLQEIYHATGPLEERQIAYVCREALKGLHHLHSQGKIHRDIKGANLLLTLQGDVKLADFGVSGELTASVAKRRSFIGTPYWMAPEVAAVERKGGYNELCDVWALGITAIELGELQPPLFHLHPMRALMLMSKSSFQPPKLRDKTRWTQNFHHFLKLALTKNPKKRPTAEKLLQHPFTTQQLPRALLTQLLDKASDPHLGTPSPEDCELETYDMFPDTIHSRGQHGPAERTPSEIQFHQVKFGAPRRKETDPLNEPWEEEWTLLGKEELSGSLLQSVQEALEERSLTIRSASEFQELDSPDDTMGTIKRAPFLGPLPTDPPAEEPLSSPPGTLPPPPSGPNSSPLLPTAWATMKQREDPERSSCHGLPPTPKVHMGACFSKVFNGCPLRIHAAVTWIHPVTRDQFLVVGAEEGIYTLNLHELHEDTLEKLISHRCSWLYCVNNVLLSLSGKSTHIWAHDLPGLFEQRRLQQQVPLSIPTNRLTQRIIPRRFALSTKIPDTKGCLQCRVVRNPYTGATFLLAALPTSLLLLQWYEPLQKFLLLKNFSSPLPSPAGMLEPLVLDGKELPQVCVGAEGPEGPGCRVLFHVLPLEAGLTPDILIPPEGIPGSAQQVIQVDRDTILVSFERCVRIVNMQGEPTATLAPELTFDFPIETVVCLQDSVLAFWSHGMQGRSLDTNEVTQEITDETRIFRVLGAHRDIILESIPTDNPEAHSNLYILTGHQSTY

[16] = target: Dual specificity mitogen-activated protein kinase kinase 1 (Homo sapiens) (UniProt Q02750); experiment: Inhibition of human MKK1 at 1 uM
[17] = target: T3, Serine/threonine-protein kinase D1 (Homo sapiens) (UniProt Q15139); experiment: Inhibition of human PKD1 at 1 uM
T3 sequence (whole entry): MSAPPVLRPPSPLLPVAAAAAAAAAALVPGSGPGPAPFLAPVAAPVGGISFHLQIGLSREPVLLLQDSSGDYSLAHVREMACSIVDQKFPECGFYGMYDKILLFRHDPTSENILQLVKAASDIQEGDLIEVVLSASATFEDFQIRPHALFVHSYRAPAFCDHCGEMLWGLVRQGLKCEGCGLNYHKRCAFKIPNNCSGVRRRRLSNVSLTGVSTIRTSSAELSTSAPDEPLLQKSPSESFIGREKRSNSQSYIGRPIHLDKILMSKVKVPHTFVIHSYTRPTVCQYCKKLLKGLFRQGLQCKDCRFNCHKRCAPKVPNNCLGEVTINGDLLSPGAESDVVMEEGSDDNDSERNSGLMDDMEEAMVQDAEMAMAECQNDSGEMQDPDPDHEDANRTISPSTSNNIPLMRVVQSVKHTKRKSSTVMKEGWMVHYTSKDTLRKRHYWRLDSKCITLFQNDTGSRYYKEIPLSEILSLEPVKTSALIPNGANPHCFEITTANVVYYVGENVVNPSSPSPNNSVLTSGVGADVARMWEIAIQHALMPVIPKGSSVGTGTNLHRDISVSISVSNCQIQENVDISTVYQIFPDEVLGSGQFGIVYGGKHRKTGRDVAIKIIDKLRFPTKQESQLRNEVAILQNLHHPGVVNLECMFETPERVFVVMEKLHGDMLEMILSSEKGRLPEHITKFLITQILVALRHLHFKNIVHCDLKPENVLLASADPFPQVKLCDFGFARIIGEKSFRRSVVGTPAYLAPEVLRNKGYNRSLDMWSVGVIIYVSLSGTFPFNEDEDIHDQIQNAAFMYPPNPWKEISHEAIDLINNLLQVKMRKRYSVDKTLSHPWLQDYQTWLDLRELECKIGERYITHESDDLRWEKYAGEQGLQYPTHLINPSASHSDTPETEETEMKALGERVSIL

Homo sapiens = organism: Homo sapiens; experiment: Inhibition of human VEGFR at 1 uM

Sequence of Ribosomal protein S6 kinase alpha-1 (Homo sapiens) (Q15418 whole entry): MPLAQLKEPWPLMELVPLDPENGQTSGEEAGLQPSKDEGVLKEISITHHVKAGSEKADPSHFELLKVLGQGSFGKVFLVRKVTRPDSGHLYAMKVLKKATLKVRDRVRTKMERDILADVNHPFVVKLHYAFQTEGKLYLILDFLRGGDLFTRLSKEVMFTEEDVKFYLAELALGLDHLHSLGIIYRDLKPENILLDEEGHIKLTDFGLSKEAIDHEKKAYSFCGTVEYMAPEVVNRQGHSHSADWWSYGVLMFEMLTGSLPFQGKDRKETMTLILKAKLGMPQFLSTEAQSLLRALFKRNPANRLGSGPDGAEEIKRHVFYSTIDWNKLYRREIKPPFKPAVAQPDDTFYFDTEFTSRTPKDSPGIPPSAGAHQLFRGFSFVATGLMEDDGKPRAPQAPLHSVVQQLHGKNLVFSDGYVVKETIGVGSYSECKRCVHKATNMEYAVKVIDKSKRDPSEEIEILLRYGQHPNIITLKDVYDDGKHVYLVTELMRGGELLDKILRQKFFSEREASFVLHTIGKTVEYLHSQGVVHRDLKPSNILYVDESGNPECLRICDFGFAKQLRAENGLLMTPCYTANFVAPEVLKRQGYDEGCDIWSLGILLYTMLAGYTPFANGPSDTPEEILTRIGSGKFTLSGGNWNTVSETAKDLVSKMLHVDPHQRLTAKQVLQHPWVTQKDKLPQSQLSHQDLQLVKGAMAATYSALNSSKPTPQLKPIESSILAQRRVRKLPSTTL
Sequence of Calcium/calmodulin-dependent protein kinase type 1 (Homo sapiens) (Q14012 whole entry, looked up): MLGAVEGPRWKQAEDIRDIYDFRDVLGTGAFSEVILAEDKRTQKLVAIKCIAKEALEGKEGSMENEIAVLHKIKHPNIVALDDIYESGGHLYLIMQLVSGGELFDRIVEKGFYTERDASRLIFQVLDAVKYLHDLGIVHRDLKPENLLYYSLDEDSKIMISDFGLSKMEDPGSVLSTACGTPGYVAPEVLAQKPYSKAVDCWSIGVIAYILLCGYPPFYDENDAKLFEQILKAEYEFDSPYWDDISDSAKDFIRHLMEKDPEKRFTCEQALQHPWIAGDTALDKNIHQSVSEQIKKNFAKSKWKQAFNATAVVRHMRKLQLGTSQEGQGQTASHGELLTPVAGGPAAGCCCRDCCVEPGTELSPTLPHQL
Sequence of Receptor tyrosine-protein kinase erbB-4 (Homo sapiens) (Q15303 whole entry): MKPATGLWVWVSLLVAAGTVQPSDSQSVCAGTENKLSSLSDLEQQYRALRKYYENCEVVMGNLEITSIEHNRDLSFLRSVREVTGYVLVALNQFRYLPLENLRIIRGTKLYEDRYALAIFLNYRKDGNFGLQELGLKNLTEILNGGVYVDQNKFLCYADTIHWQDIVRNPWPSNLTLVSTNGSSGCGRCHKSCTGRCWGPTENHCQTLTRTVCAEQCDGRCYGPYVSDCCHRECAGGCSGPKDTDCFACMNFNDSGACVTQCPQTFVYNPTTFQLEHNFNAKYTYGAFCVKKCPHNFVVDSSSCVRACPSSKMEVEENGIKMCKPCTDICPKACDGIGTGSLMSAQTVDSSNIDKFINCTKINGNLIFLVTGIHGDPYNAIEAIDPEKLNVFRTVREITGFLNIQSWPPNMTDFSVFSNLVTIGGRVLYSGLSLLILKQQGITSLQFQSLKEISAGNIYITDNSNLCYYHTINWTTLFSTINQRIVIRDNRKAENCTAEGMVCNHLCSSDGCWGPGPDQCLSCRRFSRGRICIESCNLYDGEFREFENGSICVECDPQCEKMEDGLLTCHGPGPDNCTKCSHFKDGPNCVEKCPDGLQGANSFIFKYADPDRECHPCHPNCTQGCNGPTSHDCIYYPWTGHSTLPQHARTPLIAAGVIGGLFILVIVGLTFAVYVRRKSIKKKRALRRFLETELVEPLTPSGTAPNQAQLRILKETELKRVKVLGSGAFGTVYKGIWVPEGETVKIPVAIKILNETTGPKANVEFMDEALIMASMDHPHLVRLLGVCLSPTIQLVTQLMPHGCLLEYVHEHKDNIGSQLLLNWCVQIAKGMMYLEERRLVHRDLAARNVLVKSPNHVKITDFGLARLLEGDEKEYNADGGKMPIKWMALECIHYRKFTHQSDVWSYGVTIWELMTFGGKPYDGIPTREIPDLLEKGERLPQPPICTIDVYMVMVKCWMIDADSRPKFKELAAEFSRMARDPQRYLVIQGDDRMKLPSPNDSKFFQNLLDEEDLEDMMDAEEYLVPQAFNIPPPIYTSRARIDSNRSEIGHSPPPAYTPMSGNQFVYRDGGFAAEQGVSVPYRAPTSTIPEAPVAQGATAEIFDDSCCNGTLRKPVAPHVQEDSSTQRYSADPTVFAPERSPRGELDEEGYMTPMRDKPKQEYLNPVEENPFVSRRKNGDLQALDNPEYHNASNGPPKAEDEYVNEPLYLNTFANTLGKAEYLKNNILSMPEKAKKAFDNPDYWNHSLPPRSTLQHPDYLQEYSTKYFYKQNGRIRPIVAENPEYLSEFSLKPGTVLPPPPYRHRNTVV
Sequence of Tyrosine-protein kinase Lck (Homo sapiens) (P06239 2-509 limits assumed): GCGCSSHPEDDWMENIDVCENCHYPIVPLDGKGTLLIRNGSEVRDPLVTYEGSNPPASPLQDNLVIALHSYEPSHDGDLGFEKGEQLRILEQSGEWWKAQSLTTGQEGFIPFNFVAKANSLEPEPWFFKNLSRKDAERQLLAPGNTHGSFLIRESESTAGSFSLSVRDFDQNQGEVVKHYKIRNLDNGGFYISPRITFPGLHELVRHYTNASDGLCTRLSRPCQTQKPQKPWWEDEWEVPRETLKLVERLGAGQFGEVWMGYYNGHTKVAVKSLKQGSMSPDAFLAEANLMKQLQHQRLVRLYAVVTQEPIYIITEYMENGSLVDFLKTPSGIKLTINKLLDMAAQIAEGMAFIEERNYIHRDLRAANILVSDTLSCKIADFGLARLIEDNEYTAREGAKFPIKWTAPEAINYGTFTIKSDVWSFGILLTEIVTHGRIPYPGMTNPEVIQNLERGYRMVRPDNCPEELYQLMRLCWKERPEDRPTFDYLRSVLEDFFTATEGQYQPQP
Sequence of Serine/threonine-protein kinase Chk2 (Homo sapiens) (O96017 whole entry): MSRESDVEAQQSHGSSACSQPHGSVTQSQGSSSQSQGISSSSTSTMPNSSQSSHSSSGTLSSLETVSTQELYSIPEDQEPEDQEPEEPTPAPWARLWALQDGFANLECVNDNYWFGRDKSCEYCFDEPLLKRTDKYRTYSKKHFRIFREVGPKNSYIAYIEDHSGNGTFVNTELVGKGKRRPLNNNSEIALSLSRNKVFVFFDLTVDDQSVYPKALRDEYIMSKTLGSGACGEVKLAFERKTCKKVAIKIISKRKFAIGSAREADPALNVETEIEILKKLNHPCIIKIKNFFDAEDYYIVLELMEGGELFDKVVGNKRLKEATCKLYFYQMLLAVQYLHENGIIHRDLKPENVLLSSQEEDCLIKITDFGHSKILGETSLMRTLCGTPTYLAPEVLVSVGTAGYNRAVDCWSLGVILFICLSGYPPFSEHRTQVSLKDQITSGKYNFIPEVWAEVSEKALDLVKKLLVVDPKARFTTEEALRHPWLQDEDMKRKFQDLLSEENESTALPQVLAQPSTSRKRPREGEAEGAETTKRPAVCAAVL
Sequence of Dual specificity mitogen-activated protein kinase kinase 1 (Homo sapiens) (Q02750 whole entry): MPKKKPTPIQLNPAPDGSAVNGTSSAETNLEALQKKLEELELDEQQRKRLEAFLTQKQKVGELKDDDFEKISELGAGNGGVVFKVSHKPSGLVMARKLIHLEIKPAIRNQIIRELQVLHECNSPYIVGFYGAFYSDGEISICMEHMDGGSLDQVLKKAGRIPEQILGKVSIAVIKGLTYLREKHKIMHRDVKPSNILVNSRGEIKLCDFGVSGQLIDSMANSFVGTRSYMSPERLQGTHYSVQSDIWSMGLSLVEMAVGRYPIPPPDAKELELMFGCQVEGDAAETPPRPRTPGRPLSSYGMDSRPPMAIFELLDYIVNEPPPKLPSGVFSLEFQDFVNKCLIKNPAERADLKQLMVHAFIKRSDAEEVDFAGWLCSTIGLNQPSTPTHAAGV
Sequence of Mitogen-activated protein kinase kinase kinase 9 (Homo sapiens) (P80192 whole entry, looked up): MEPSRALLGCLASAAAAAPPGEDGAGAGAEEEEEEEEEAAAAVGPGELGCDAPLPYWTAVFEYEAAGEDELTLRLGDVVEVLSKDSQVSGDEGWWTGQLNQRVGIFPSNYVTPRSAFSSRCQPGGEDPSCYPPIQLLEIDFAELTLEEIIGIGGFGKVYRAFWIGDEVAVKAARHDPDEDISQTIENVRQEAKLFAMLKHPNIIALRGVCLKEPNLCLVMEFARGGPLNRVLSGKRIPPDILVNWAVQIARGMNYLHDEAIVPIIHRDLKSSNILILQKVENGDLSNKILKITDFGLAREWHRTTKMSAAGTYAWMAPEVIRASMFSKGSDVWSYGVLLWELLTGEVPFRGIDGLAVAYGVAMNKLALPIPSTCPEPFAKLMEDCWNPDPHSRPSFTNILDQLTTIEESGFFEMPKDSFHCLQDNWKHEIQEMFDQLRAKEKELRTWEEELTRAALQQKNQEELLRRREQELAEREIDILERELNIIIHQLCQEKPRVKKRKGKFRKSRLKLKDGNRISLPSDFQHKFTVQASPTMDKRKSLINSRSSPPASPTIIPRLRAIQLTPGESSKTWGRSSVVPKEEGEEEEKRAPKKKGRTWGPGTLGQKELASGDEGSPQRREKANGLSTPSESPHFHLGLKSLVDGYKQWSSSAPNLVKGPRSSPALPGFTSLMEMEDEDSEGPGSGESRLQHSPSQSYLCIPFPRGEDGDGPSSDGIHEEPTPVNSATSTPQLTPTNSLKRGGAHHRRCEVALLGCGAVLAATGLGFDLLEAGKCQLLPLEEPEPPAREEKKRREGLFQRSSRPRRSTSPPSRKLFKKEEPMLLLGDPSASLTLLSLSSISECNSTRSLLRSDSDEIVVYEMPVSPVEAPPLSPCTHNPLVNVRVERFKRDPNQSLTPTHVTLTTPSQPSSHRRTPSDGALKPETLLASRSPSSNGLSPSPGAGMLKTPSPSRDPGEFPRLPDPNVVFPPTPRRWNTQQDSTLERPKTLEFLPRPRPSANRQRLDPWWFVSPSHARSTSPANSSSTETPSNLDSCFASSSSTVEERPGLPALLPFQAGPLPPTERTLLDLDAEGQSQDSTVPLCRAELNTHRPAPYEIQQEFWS

- inhibition (Plasmodium berghei): Active
SMILES: COC(=O)Nc1cccc(-c2cnc3ccc(NC4CCN(C)CC4)nn23)c1

- inhibition (Plasmodium berghei): Active
SMILES: CC(C)CCOc1ccc(-c2cnc3ccc(N[C@H]4CC[C@H](N)CC4)nn23)cn1

- remaining at 0.5 h [1]: 84%
- inhibition (Plasmodium berghei): Active
- remaining at 0.5 h [2]: 80%
SMILES: CC(C)CCNc1ccc(-c2cnc3ccc(N4CCC(N(C)C)CC4)nn23)cn1

- inhibition (Plasmodium berghei): Active
SMILES: CC(C)CCNc1ccc(-c2cnc3ccc(N4CCN(C)CC4)nn23)cn1

- inhibition (Plasmodium berghei): Active
SMILES: CC(=O)Nc1cccc(-c2cnc3ccc(NCCc4ccccn4)nn23)c1

- inhibition (Plasmodium berghei): Active
SMILES: NC(=O)c1ccc(-c2cnc3ccc(NCCc4ccccn4)nn23)cc1

- inhibition (Plasmodium berghei): Active
SMILES: CN1CCC(Nc2ccc3ncc(-c4ccc(NCC5CC5)nc4)n3n2)CC1

- remaining at 0.5 h [1]: 90%
- inhibition [3]: Active
- inhibition [4]: Active
- inhibition (Plasmodium berghei): Active
- inhibition [5]: Active
- inhibition [6]: Active
- inhibition [7]: Active
- inhibition (Plasmodium vivax): Active
- remaining at 0.5 h [2]: 90%
SMILES: CC(C)CCNc1ccc(-c2cnc3ccc(N4CCC(N)CC4)nn23)cn1

- inhibition (Plasmodium berghei): Active
SMILES: CC(C)CCNc1ccc(-c2cnc3ccc(NC4CN(C)C4)nn23)cn1

- inhibition (Plasmodium berghei): Active
SMILES: CC(C)CCNc1ncc(-c2cnc3ccc(N[C@H]4CC[C@H](N)CC4)nn23)cn1

- inhibition (Plasmodium berghei): Active
SMILES: CC(C)CCNc1ccc(-c2cnc3ccc(NC4CCNCC4)nn23)cn1

- inhibition (Plasmodium berghei): Active
SMILES: NC(=O)c1ccc(-c2cnc3ccc(NCCc4cccnc4)nn23)cc1

- inhibition (Plasmodium berghei): Active
SMILES: COCCNc1ccc(-c2cnc3ccc(NC4CCN(C)CC4)nn23)cn1

- inhibition [8]: Active
- CLint scaled [9]: 49.7 mL/min/kg
- inhibition [10]: Active
- inhibition [11]: Active
- remaining at 0.5 h [1]: 63%
- inhibition [12]: Active
- inhibition [13]: Active
- inhibition (Plasmodium berghei): Active
- inhibition [14]: Active
- inhibition [5]: Active
- inhibition [15]: Active
- inhibition [16]: Active
- inhibition [17]: Active
- inhibition [7]: Active
- inhibition (Plasmodium vivax): Active
- inhibition (Homo sapiens): Active
SMILES: CC(C)CCNc1ccc(-c2cnc3ccc(NC4CCN(C)CC4)nn23)cn1

- inhibition (Plasmodium berghei): Active
SMILES: CC(=O)Nc1cccc(-c2cnc3ccc(N[C@H]4CC[C@H](N)CC4)nn23)c1

- inhibition (Plasmodium berghei): Active
SMILES: N#Cc1ccc(-c2cnc3ccc(NCCc4cccnc4)nn23)cc1

- inhibition (Plasmodium berghei): Active
SMILES: CN1CCC(Nc2ccc3ncc(-c4cccc(NC(=O)C5CC5)c4)n3n2)CC1

- inhibition (Plasmodium berghei): Active
SMILES: CC(C)CCNC(=O)c1ccc(-c2cnc3ccc(NC4CCN(C)CC4)nn23)cc1

- inhibition (Plasmodium berghei): Active
SMILES: CCCCNc1ccc(-c2cnc3ccc(NC4CCN(C)CC4)nn23)cn1

- remaining at 0.5 h [1]: 74%
- inhibition (Plasmodium berghei): Active
- inhibition [7]: Active
- inhibition (Plasmodium vivax): Active
- remaining at 0.5 h [2]: 63%
SMILES: CC(C)CCNc1ccc(-c2cnc3ccc(NC4CCN(C)C4)nn23)cn1 (centres undefined)

- inhibition (Plasmodium berghei): Active
SMILES: CC(C)CCNc1cc(-c2cnc3ccc(NC4CCN(C)CC4)nn23)ccn1

- inhibition (Plasmodium berghei): Active
SMILES: CC(C)CCNc1ncc(-c2cnc3ccc(NC4CCN(C)CC4)nn23)cn1

- inhibition (Plasmodium berghei): Active
SMILES: CC(C)CCNC(=O)c1ccc(-c2cnc3ccc(N[C@H]4CC[C@H](N)CC4)nn23)cc1

- inhibition (Plasmodium berghei): Active
SMILES: CC(C)CCNc1nccc(-c2cnc3ccc(NC4CCN(C)CC4)nn23)n1

- inhibition (Plasmodium berghei): Active
SMILES: Fc1cccc(-c2cnc3ccc(NCCc4cccnc4)nn23)c1
